TAAR1 antagonist: human TAAR1 antagonism. CHO RD-HGA16 TAAR1, Fluo-8 calcium fluorescence, antagonist. AID 624466. inhibition, % at 3 µM. Q96RJ0. 360,000 tested, 1.5% active;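 active = inhibition above a per-plate cutoff, the mean inhibition of test compounds on that plate plus 3 SD, cut at about 49% in these data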;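 also: 0% = DMSO plus EC80 beta-PEA response and 100% = DMSO alone without agonist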
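Test system: RD-HGA16 CHO cells with stable hTAAR1 and Gα16 / Probe or stimulus: EC80 β-phenethylamine stimulus / Times: seeding 17-24 h prior, 75-min 37 °C, 30-min RT dye loading / Detection: Fluo-8 calcium-sensitive fluorescence / Read-out basis: % inhibition scaled between DMSO and EC80 PEA controls / Repeats: singlicate, one well per test compound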
OX1R antag-1: human HCRTR1 antagonism. O43613. CHO/OX1R cells, Fluo-8 calcium fluorescence, orexin A. inhibition, % at 5 µM. 330,000 tested, 0.43% active;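 active = inhibition above its plate's threshold, mean inhibition of all tested compounds on the plate plus 3 SD, cut at about 37% in these data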;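 also: 0% = orexin A challenge wells and 100% = SB-334867-A antagonist wells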
Target sequence (O43613 whole entry, looked up): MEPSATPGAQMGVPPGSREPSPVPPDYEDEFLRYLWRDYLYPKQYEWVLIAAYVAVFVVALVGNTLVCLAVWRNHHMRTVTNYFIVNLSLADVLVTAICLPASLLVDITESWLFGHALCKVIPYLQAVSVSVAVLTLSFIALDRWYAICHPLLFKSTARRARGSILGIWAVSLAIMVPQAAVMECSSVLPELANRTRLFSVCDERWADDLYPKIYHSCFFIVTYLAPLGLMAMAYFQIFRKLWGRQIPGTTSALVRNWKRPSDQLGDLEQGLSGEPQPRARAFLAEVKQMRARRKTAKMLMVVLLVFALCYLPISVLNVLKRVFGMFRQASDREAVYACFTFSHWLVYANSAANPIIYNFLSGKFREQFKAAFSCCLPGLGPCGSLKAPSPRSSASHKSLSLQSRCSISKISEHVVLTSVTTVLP
TAAR1 agonist: agonists of human TAAR1; Q96RJ0; CHO RD-HGA16 TAAR1, Fluo-8 calcium fluorescence; vehicle wells 0%, saturating PEA agonist 100%; activation, % at 3 µM; 360,000 tested, 0.99% active; AID 624467;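 active = activation above the mean activation of all test compounds in the run plus 3 SD, cut at about 38% in these data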
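Repeats: no replicates (n 1) | Material: CHO-derived RD-HGA16 cells with stable Gα16 and human TAAR1 | Technique: Kinetic Fluo-8 calcium fluorescence | Schedule: 17-24 h seeding, 75 min 37 °C dye, 30 min RT | Evaluation: % activation from peak over basal fluorescence ratio, DMSO-to-PEA scaled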
CHO parental Ca: signal in parental CHO cells, OX1R antagonist counter-screen | AID 463079 | 330,000 tested, 0.63% active | inhibition, % at 5.6 µM | parental CHO-K1, ATP-induced calcium, Fluo-8 fluorescence;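 active = inhibition above that plate's mean sample inhibition plus 3 SD, cut at about 26% in these data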;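 also: 0% = ATP-challenged DMSO wells and 100% = DMSO wells without ATP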
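Assay system – parental CHO cells · Reagent – ATP stimulus · Detection – intracellular calcium via Fluo-8 no-wash fluorescent dye · Evaluation – percent inhibition of ATP-evoked calcium rise, normalized to controls · Controls – ATP wells versus no-ATP DMSO wells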
GPR7 antagonist: blocks human GPR7 receptor signaling. GPR7-expressing cells, fluorescence antagonist assay. inhibition, % at 4.4 µM. 290,000 tested, 1.1% active. AID 1861; in the data active = inhibition above about 16%, passing the limit was not always enough;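 also: cells stimulated with the agonist NPW; 0% = agonist with vehicle and 100% = vehicle without agonist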
OX1R antag-2: OX1R (human) antagonism; 330,000 tested, 1.8% active; AID 485270; inhibition, % at 6.6 µM; OX1R-expressing cells, FRET antagonist read-out; in the data active = inhibition mostly above about 38%, no sharp cut-off; inactive = mostly below about 40%;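 also: 0% = agonist challenge alone and 100% = reference antagonist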
An asterisk follows results filed as active; x = no result shown. Sampled rows, rich in hits. Any-hit rate of the full collection: about 4.6%.

SMILES	TAAR1 antagonist	OX1R antag-1	TAAR1 agonist	CHO parental Ca	GPR7 antagonist	OX1R antag-2
CCOC(=O)C1CCCN(S(=O)(=O)c2ccc(S(=O)(=O)N(CC)CC)cc2)C1 (stereo unspecified)	28	47*	5	51*	8	46
CC1=CC(c2ccccc2)n2nnnc2N1 (stereo unspecified)	10	-12	0	-8	-16	1
CCN(CC)S(=O)(=O)c1ccc(NC(=S)Nc2ccc(F)cc2)cc1	6	0	10	4	11	3
COC(=O)c1sc(N2CCN(c3ccc(Cl)cc3)CC2)nc1N	21	19	5	44*	15	21
CC1CCCC(C)N1C(=O)Cn1cnc2cc([N+](=O)[O-])ccc2c1=O (stereo unspecified)	17	-13	2	-24	-8	114*
O=C(COC(=O)c1cc(-c2cccc3ccccc23)nc2ccccc12)NC1CCS(=O)(=O)C1 (stereo unspecified)	7	-24	12	2	-11	15
COc1ccc(-c2noc(=O)n2Cc2ccc(C#N)cc2)cc1	-18	x	0	x	-2	x
O=C(OCc1cc(=O)n2c(n1)sc1ccccc12)c1ccc(O)cc1O	-8	-2	0	-17	-3	63*
CCOC(=O)C1=C(O)/C(=C/c2ccc(C)o2)SC1=NC(=O)c1ccccc1C	x	x	x	x	1	x
OCCC1CN(CCCn2cccn2)CCN1Cc1ccccc1 (stereo unspecified)	5	-19	-1	-7	-9	23
CCOc1ccccc1N(CC(=O)Nc1ccc(OC)cc1OC)S(=O)(=O)c1ccccc1	-32	-8	-2	0	4	50*
CN(C)c1nc(OCCNC(=O)Nc2ccccc2)nc(N2CCOCC2)n1	0	x	3	x	-16	x
O=C(Nc1cccc(S(=O)(=O)N2CCCCC2)c1)[C@@H]1CCCN1S(=O)(=O)c1ccccc1C(F)(F)F	40	x	6	x	x	x
O=C1CN(C(=O)c2cccc(Br)c2)c2ccccc2N1	-2	0	3	-2	1	43
COc1ccccc1C(=O)Nc1nnc(-c2ccccc2)s1	3	-20	0	-22	-7	51*
c1ccc(Nc2nc(-c3ccccn3)cs2)cc1	-3	-15	6	-24	-1	77*
CCc1cccc(C)c1NC(=O)CSc1ncn[nH]1	3	2	2	29*	-13	-5
Cc1cc(C(=O)CSc2n[nH]c(N)n2)c(C)n1-c1cc(F)ccc1F	1	-9	2	-8	-14	5
Cc1ccccc1C(=O)N1CCC(C(=O)Nc2ccc(C)c(S(=O)(=O)N3CCCCC3)c2)CC1	10	-2	4	-5	x	-1
O=C(NCC1CCCCC1)c1cccc([N+](=O)[O-])c1	-2	-9	-1	-6	-2	3
COc1ccc(N(C(=O)c2snc(C(N)=O)c2N)C(C(=O)NC2CCCC2)c2ccc3ncccc3c2)cc1 (stereo unspecified)	48	-4	7	-14	-18	19
COc1ccc(CCN(C)CCc2ccc(OC)c(OC)c2)cc1OC	-15	-12	2	-10	x	15
CC1CCN(C(=O)CN(c2ccccc2)S(=O)(=O)N(C)C)CC1	18	-31	6	-24	21*	13
O=C(N/N=C/c1ccncc1)c1cc2c(ccc3ccccc32)o1	21	1	6	0	6	37
CC(O)C(NS(=O)(=O)c1ccc(Cl)cc1)C(=O)OCC(=O)c1c[nH]c2ccccc12 (stereo unspecified)	58*	7	19	16	15	1
SMILES	TAAR1 antagonist	OX1R antag-1	TAAR1 agonist	CHO parental Ca	GPR7 antagonist	OX1R antag-2
O=C(Nc1ccc(Cl)c([N+](=O)[O-])c1)C(Sc1ccccc1)c1ccccc1 (stereo unspecified)	57*	23	6	-6	-5	27
COc1ccc(CN2C(=O)CCC2(C)c2nnnn2-c2c(C)cccc2C)cc1OC (stereo unspecified)	-21	x	0	x	x	x
CC(=O)c1c(C)[nH]c(C(=O)OCC(=O)Nc2ccc(C)cc2[N+](=O)[O-])c1C	24	10	12	45*	-4	39
CC(C)N(Cc1ccccc1)C(=O)COC(=O)c1cnc(Cl)c(Cl)c1	-10	5	1	5	x	25
Cc1cc(C(=O)COC(=O)c2ccc(N)c([N+](=O)[O-])c2)c(C)n1-c1ccc2c(c1)OCO2	32	4	0	24	-3	47*
COc1cccc(C(=O)Nc2nnc(-c3ccccc3)s2)c1OC	32	4	4	9	2	52*
COc1ccccc1OCC(=O)Nc1cccc(-c2nnc(-c3ccco3)o2)c1	42	-18	20	-15	5	46*
CC1CCCCN1C(=S)NC(=O)c1cccs1 (stereo unspecified)	-8	5	0	-15	-6	17
COCCn1c2nc(=O)n(-c3ccccc3)c(=O)c-2nc2ccccc21	20	x	59*	x	x	x
COc1cc(OC)cc(C(=O)Nc2nc(CC(=O)NCc3ccc(F)cc3)cs2)c1	50*	-10	8	-22	x	22
COc1cccc(NC(=O)C(=O)NCC(c2ccco2)N2CCc3ccccc3C2)c1 (stereo unspecified)	-21	-13	11	-16	x	16
CSCCC(NC(=O)c1ccc([N+](=O)[O-])cc1Cl)C(=O)OCC(=O)NC1CCCC(C)C1C (stereo unspecified)	13	-10	6	-22	3	17
C[C@@H]1CN([C@@H](C)CO)S(=O)(=O)c2ccc(-c3ccc(C#N)cc3)cc2O[C@@H]1CN(C)Cc1ccccn1	56*	x	12	x	x	x
CN(C)c1ccc(C(=O)c2ccccc2C(=O)O)c(O)c1	7	-15	2	3	-7	12
COc1cccc(OC)c1C(=O)Nc1cc(Cl)ccc1N1CCOCC1	-19	-6	13	-41	-9	53*
Cc1ccc(-n2cc(CN3CCC(CO)(Cc4ccccc4)CC3)cn2)cc1	19	-29	5	-18	20*	11
CN(c1ccccc1)S(=O)(=O)c1ccc(-c2ccccc2)cc1	52*	-8	6	22	5	15
CCOc1cc(CNS(=O)(=O)c2cn(C)cn2)cc(OCC)c1OCC	-36	-11	3	-9	-12	1
O=C1/C(=C\c2c(NCCOCCO)nc3ccccn3c2=O)SC(=S)N1Cc1ccco1	62*	37	41*	34*	6	-6
CCOC(=O)C1CCN(C(c2cccnc2)c2c(NC(=O)c3ccco3)sc(C)c2C)CC1 (stereo unspecified)	26	-35	23	-8	27*	8
Cc1ccc(/C=C2/NC(=O)N(Cc3ccccc3)C2=O)s1	35	20	40*	21	2	2
CN(C)S(=O)(=O)c1ccc(-c2ccccc2)cc1	5	7	28	1	3	2
